The list is not random: actives were taken first. Their share in the collection is about 2.5%.
Efflux pump mplx: blocks antifungal efflux pumps in multiplex yeast assay; S. cerevisiae Candida pump triplex, Nile Red efflux; inhibition, % at 10 µM; 330,000 compounds, 0.44% hits;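 active means plate passing quality check with inhibition over a set limit, or well fluorescence over plate mean plus 4 SD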;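 further: Nile Red retained in pooled yeast measured as flow cytometry median fluorescence; 0% = buffer negative control and 100% = Enniatin B positive control; higher means more Nile Red kept so more efflux inhibition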
MEKK3 PB1 HTS: MEKK3-MEK5 PB1 interaction, increase or decrease; binding response (% of control), % at 10 µM; Q99759; 290,000 compounds, 1.4% hits; bead-based flow cytometry, Alexa488-MEK5 binding to MEKK3; actives lie on both sides; 0 = blocked by unlabeled MEK5, 100 = vehicle;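 active means binding response more than 3 SD above or below the average of its plate-row segment, actives on both sides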;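 further: Alexa488 bead fluorescence after subtracting the streptavidin-only scavenger bead signal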
Target sequence (Q99759 whole entry, looked up): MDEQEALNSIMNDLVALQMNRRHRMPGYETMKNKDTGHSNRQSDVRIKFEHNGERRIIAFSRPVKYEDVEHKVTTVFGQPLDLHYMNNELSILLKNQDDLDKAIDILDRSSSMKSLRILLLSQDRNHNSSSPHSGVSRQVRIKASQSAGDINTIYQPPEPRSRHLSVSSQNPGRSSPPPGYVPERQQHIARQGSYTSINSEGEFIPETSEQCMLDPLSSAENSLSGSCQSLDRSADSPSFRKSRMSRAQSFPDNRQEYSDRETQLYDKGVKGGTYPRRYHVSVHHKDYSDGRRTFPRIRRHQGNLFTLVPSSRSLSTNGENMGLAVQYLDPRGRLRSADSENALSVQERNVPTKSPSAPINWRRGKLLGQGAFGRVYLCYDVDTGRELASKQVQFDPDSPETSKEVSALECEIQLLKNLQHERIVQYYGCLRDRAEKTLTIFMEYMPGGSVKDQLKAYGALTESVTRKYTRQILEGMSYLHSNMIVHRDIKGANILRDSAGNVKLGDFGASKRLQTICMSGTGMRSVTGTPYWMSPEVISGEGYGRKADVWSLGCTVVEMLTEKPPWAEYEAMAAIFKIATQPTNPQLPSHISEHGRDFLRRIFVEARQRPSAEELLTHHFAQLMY
MEKK2 WT-MEK5: raises or lowers MEK5 binding to wildtype human MEKK2 PB1 domain; Q9Y2U5; binding response (% of control), % at 10 µM; bead flow cytometry, Alexa488-MEK5 binding to MEKK2 WT; actives lie on both sides; AID 1531; 290,000 compounds, 1.1% hits; in the data active means binding response below about 67% or above about 130%
ABCB1 inh: blocks JC-1 efflux by human ABCB1 transporter; P08183; CCRF-Adr cells, flow cytometry; inhibition, % at 6.6 µM; 190,000 compounds, 0.067% hits; in the data active means inhibition above about 40%;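 further: 0% = vehicle and 100% = reference inhibitor; higher value means more JC-1 retained so stronger ABCB1 efflux block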
MEKK2mut PB1 HTS: signal of MEK5 binding to mutant human MEKK2 PB1 domain; percent response, % at 10 µM; bead flow cytometry, Alexa488-MEK5 binding to MEKK2 mutant; 290,000 compounds, 0.35% hits; AID 1530; in the data active means percent response above about 24%, passing the limit was not always enough
ABCG2 block: human ABCG2 inhibition, ABCB1 as counter-screen; Q9UNQ0; IgMXP3 cells, JC-1 efflux, flow cytometry; 190,000 compounds, 0.1% hits; AID 1325; inhibition, % at 6.6 µM;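 active means inhibition above 80%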;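 further: 0% = DMSO and 100% = nicardipine control wells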
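Incubation: cells with compound and JC-1, 10 min at 25 °C, rotating, no wash / Test system: IgMXP3 (ABCG2) plus far-red-tagged CCRF-Adr (ABCB1) cells / Compound dosing: one concentration, 6.6 µM final / Also added: JC-1 fluorescent substrate / Evaluation: efflux inhibition in percent versus controls / Detection: flow cytometry, 530 nm JC-1 signal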
MEKK2wt confirm: raises or lowers MEK5 binding to wildtype human MEKK2, retest | shares compounds with MEKK3 PB1 HTS | bead flow cytometry, Alexa488-MEK5 binding to MEKK2 WT; actives lie on both sides | binding response (% of control), % at 10 µM | 5,900 compounds, 2.4% hits | AID 1892; in the data active means binding response below about 16% or above about 210%; inactive means in between
MEKK2mut-MEK5: signal of MEK5 binding to mutant human MEKK2, retest. shares compounds with MEKK3 PB1 HTS. bead flow cytometry, Alexa488-MEK5 binding to MEKK2 mutant. percent response, % at 10 µM. 5,900 compounds, 2% hits. AID 1893; in the data active means percent response mostly above about 71%, no sharp cut-off; inactive means mostly below about 38%;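 further: higher means compound restores mutant binding toward wildtype level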
MEKK3-MEK5 inh: MEKK3-MEK5 PB1 inhibition, single concentration confirmation; shares compounds with MEKK3 PB1 HTS; bead flow cytometry, Alexa488-MEK5 binding to MEKK3; hits give low values; binding response (% of control), % at 10 µM; 5,900 compounds, 1.8% hits; AID 1894;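 active means binding response below 72% of control, or above a set upper limit, though filed actives all read lower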;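 further: 100% = DMSO only wells and 0% = binding blocked by excess unlabeled MEK5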
* marks the source's active call; other numbers are inactive results; . = no result given; [ ] = dose if it differs, or a comment.

SMILES | Efflux pump mplx | MEKK3 PB1 HTS | MEKK2 WT-MEK5 | ABCB1 inh | MEKK2mut PB1 HTS | ABCG2 block | MEKK2wt confirm | MEKK2mut-MEK5 | MEKK3-MEK5 inh
COCc1ccc(CN2CCCCC2C(=O)Nc2ccc(Oc3ccccc3)nc2)o1 (centres undefined) | 1.3 | 102.0 | 103.0 | . | 3.0 | . | . | . | .
O=C(CN1C(=O)NC2NC(=O)NC21)NN=C1CCCC1 (centres undefined) | -0.2 | 150.0* | 109.0 | 0.2 | 0.0 | 2.6 | 104.0 | 7.0 | 102.0
O=C(C[n+]1ccc(-c2cc(C(=O)Nc3cccc(C(F)(F)F)c3)c3ccccc3n2)cc1)c1cccc([N+](=O)[O-])c1 | 0.4 | 94.0 | 158.0* | -0.1 | 46.0 | 1.0 | 176.0 | 99.0* | 95.0
O=CN1CCCN(Cc2nc(-c3cccc(Cl)c3)no2)CC1 | -0.1 | 101.0 | 103.0 | 0.5 | 1.0 | 1.1 | . | . | .
CNC(=O)NC(=O)CSc1ccc(NC(C)=O)cc1 | 0.0 | 128.0* | 125.0 | 1.0 | 8.0 | -1.3 | 105.0 | 3.0 | 99.0
COc1ccc(/C=C/C(=O)Oc2ccc(/C=N/NC(=O)c3ccccc3)cc2)cc1OC | -0.2 | 138.0* | 102.0 | -0.2 | 0.0 | -1.8 | 94.0 | -9.0 | 94.0
CC(=O)Nc1ccc(S(=O)(=O)NCc2ccncc2)cc1 | 0.1 | 98.0 | 83.0 | 0.5 | -9.0 | 0.4 | . | . | .
O=C(CSc1nnc(Nc2ccccc2)s1)NN1C(=O)NC2(CCCCC2)C1=O | 0.3 | 100.0 | 97.0 | -0.1 | -1.0 | 1.7 | . | . | .
C=C(CC1([C@@H](NP(=O)(c2ccccc2)c2ccccc2)[C@H]2C[C@@H]2CCCC)CC1)c1ccccc1 | . | 105.0 | 103.0 | 1.0 | -1.0 | -2.0 | . | . | .
CC(=O)N1CC2(C)CN(C(C)=O)CC(C)(C1)C2 | 0.0 | 91.0 | 94.0 | 0.5 | 0.0 | 2.5 | . | . | .
O=C(NC(Cc1c[nH]c2ccccc12)C(=O)Nc1ccc(F)cc1)c1cccs1 (centres undefined) | -0.5 | 128.0* | 106.0 | 1.0 | 3.0 | 18.7 | 97.0 | -1.0 | 98.0
CN(CC(=O)Nc1cccc2c1CCCC2)S(=O)(=O)c1ccc(Br)cc1 | 0.0 | 94.0 | 94.0 | 1.1 | -3.0 | 2.9 | . | . | .
Cc1ccc2nc(Cl)c(C3CC(c4cccs4)=NN3C(=O)CCC(=O)O)cc2c1 (centres undefined) | -0.1 | 139.0* | 103.0 | 5.1 | -1.0 | 10.2 | 86.0 | 0.0 | 90.0
O=C(COC(=O)C1(c2ccc(F)cc2)CCCC1)NCc1ccco1 | 0.0 | 99.0 | 96.0 | 1.6 | -2.0 | 1.8 | . | . | .
Cc1ccc(C)c(N2CCN(CCCNC(=O)Cn3cccc3C(=O)c3ccccc3)CC2)c1 | -0.1 | 111.0 | 176.0* | 3.0 | 45.0 | 1.1 | 129.0 | 13.0 | 104.0
CC(C)N(C)CCOC(=O)C1COc2ccccc2O1 (centres undefined) | -0.1 | 131.0* | 116.0 | . | 28.0 | . | 93.0 | -13.0 | 92.0
COC(=O)c1cccc(NC(=O)CSc2nncn2-c2ccccn2)c1 | 0.0 | 104.0 | 100.0 | . | 4.0 | . | . | . | .
Cc1ccc(-n2c(-c3ccccc3)c[n+]3c2CCc2ccccc2-3)c(C)c1 | 0.2 | 107.0 | 103.0 | -0.2 | 0.0 | -0.1 | . | . | .
COc1cc(C(CCN2CCCC(C)C2)c2c(OC)cc(OC)c3c2OC(=O)CC3c2ccc(N(C)C)cc2)cc(OC)c1OC (centres undefined) | 0.0 | 96.0 | 136.0* | . | 14.0 | . | 136.0 | 16.0 | 100.0
CCNS(=O)(=O)c1ccc(OC)c(C)c1 | 0.1 | 102.0 | 100.0 | 1.9 | 6.0 | 8.4 | . | . | .
CSCCC(NS(=O)(=O)c1ccccc1F)C(=O)Nc1ccncc1 (centres undefined) | -0.3 | . | . | . | . | . | . | . | .
O=C(COn1nnc2ccccc21)N1CCN(Cc2ccccc2)CC1 | -0.1 | . | . | 0.3 | . | 2.4 | . | . | .
O=C(COc1ccccc1[N+](=O)[O-])N/N=C/c1ccc(OC(=O)c2ccco2)cc1 | 0.0 | 139.0* | 103.0 | 0.6 | 0.0 | 20.2 | 96.0 | -6.0 | 102.0
Cc1ccc(NC(=O)/C(=C/c2cccc([N+](=O)[O-])c2)NC(=O)C2CCCCC2)c(C)c1 | 0.0 | 1.0*[inhibitor] | 2.0*[inhibitor] | 0.3 | -21.0 | 1.4 | 107.0 | 3.0 | 103.0
O=C1NC(=Nc2ccccc2)/C(=C/c2ccco2)S1 | 0.3 | 132.0* | 100.0 | 0.0 | -1.0 | -0.5 | 99.0 | -3.0 | 102.0
SMILES | Efflux pump mplx | MEKK3 PB1 HTS | MEKK2 WT-MEK5 | ABCB1 inh | MEKK2mut PB1 HTS | ABCG2 block | MEKK2wt confirm | MEKK2mut-MEK5 | MEKK3-MEK5 inh
O=C(OCCN=C1NS(=O)(=O)c2ccccc21)c1ccccc1 | 0.0 | 122.0* | 127.0 | 0.8 | 7.0 | 3.6 | 103.0 | 2.0 | 104.0
COc1ccc(C)cc1NC(=O)CC(NC(C)=O)c1ccccc1 (centres undefined) | 0.1 | 135.0* | 116.0 | -0.2 | 1.0 | 1.1 | 102.0 | -7.0 | 99.0
c1ccc2c(NCCc3c[nH]c4ccccc34)c3ccccc3nc2c1 | 0.1 | 112.0 | 220.0* | . | 48.0* | . | 176.0 | 46.0 | 106.0
Cc1ccc2[nH]c(=O)c(CN(Cc3cccnc3)Cc3nnnn3CCN3CCOCC3)cc2c1 | 0.0 | 2.0*[inhibitor] | 2.0*[inhibitor] | 0.3 | -41.0 | 0.8 | 101.0 | 1.0 | 101.0
O=C(Cn1cc(C(F)(F)F)ccc1=O)NC1CCCC1 | -0.2 | . | . | . | . | . | . | . | .
CCOC(=O)Nc1c(C(=O)OC)[nH]c2cc(OC)ccc12 | -0.1 | 107.0 | 102.0 | . | 11.0 | . | . | . | .
CCCOCC(O)CCc1n[nH]c(=S)n1-c1ccccc1 (centres undefined) | 0.4 | 96.0 | 81.0 | -0.6 | -12.0 | 0.2 | . | . | .
CCNC(=S)NCc1ccc(F)cc1 | 0.0 | 134.0* | 109.0 | -0.6 | -1.0 | -1.6 | 102.0 | -2.0 | 98.0
COc1ccc(N2C(=O)c3cccc4cc(Br)cc(c34)C2=O)cc1 | 0.0 | 73.0*[inhibitor] | 91.0 | 0.9 | -18.0 | 2.5 | 96.0 | -3.0 | 97.0
N#CC1=C(N)Oc2cc(Nc3ccccc3)ccc2C1c1ccncc1 (centres undefined) | -0.4 | 99.0 | 103.0 | 1.7 | -2.0 | 6.8 | . | . | .
